Test results reported in ChEMBL document CHEMBL1221405, “Chlorinated iridoid glucosides from Veronica longifolia and their antioxidant activity” (J Nat Prod, 2010).
Values after ≈ are worked out from the molar mass of the structure shown.

How the values were obtained:
Assay type in all cases: functional
[1] = system: Radical scavenging activity; experiment: Antioxidant activity assessed as DPPH radical scavenging activity after 30 mins
Method in brief: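 Compounds in MeOH at various concentrations were added to DPPH in MeOH (80 µg/mL). After 30 min, remaining DPPH was read by absorbance at 520 nm. Scavenging was calculated against a blank (100%) holding only DPPH and solvent.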

[2] = Antioxidant activity assessed as superoxide radical scavenging activity by NBT method
Method in brief: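 Alkaline DMSO method (modified Kunchandy and Rao). Samples in DMSO were mixed with NBT (1 mg/mL in DMSO). Alkaline DMSO (DMSO with 5 mM NaOH in water) was added to give the final mixture. Absorbance was read at 560 nm.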

[3] = Antioxidant activity assessed as nitric oxide scavenging activity after 150 mins by Griess assay
Method in brief: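 Serially diluted samples were mixed with an equal volume of 10 mM sodium nitroprusside in PBS and incubated under light at room temperature for 150 min. After 10 min, nitrite chromophore absorbance was read at 577 nm.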

Structure (SMILES) | IC50 [1] | IC50 [2] | IC50 [3]
O=C(O[C@H]1[C@@H]2C=CO[C@@H](O[C@H]3O[C@@H](CO)[C@H](O)[C@@H](O)[C@@H]3O)[C@@H]2[C@](O)(CO)[C@@H]1Cl)c1ccc(O)c(O)c1 [LONGIFOLIOSIDES A] | 27 µg/mL (≈ 50.5 µM) | 92 µg/mL (≈ 172 µM) | 149 µg/mL (≈ 279 µM)
O=c1c(O)c(-c2ccc(O)c(O)c2)oc2cc(O)cc(O)c12 [QUERCETIN] | < 10 µg/mL | 68 µg/mL (≈ 225 µM) | 96 µg/mL (≈ 318 µM)
O=C(/C=C/c1ccc(O)c(O)c1)O[C@H]1[C@@H]2C=CO[C@@H](O[C@H]3O[C@@H](CO)[C@H](O)[C@@H](O)[C@@H]3O)[C@@H]2[C@](O)(CO)[C@@H]1Cl [LONGIFOLIOSIDE B] | 19 µg/mL (≈ 33.9 µM) | 199 µg/mL (≈ 355 µM) | 285 µg/mL (≈ 508 µM)
O=C1O[C@H]([C@@H](O)CO)C(O)=C1O [ASCORBIC ACID] | < 10 µg/mL | 13 µg/mL (≈ 73.8 µM) | > 1000 µg/mL
